Source: ChEMBL document CHEMBL1154833, “Curcuminoid analogs with potent activity against Trypanosoma and Leishmania species” (Eur J Med Chem, 2010)

Columns and labels:
[1] = system: Trypanosoma brucei brucei; assay: Antitrypanosomal activity against multidrug-resistant Trypanosoma brucei brucei B48 after 48 hrs by alamar blue assay; format: functional, organism-based; conditions: B48, 48 h
[2] = system: Trypanosoma brucei brucei; assay: Antitrypanosomal activity against Trypanosoma brucei brucei 427 after 48 hrs by alamar blue assay; format: functional, organism-based
HEK293 = assay: Cytotoxicity against HEK293 cells after 16 hrs by alamar blue assay; format: cell-based, Homo sapiens
Summary of the method: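 HEK293T cells grown in DMEM-based medium with 10% newborn bovine serum at 37 °C, 5% CO2. Doubling dilutions of compound added for 16 h, then resazurin added. Fluorescence read at emission 590 nm after a further 24 h.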

[3] = system: Trypanosoma brucei brucei; assay: Antitrypanosomal activity against diminazene-resistant Trypanosoma brucei brucei deltaTbat1-KO after 48 hrs by alamar blue assay; format: functional, organism-based
Leishmania major = assay: Antileishmanial activity against Leishmania major Friedlin promastigotes after 48 hrs by alamar blue assay; format: functional, organism-based
Summary of the method: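 L. major Friedlin promastigotes grown in HOMEM with 10% FBS at 25 °C. Alamar Blue fluorescence assay in 96-well plates. 3–6 independent experiments unless noted.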

Leishmania mexicana = assay: Antileishmanial activity against Leishmania mexicana MNYC/BZ/62/M379 amastigotes after 48 hrs by alamar blue assay; format: functional, organism-based
Summary of the method: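 Axenic L. mexicana MNYC/BZ/62/M379 amastigotes kept at 33 °C under CO2 in Schneider's Drosophila medium with 20% FBS and 0.3% gentamycin. Alamar Blue fluorescence read-out.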

Trypanosoma evansi = assay: Antitrypanosomal activity against Trypanosoma evansi ITMAV170475 after 48 hrs by alamar blue assay; format: functional, organism-based; conditions: ITMAV170475, 48 h
Summary of the method: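 Culture-adapted T. evansi ITMAV170475 seeded at 1.5 ×10⁵ trypanosomes/ml in HMI9/20% FBS. Exposed to compound for 48 h, then incubated with Alamar Blue for 24 h, all at 37 °C under CO2. Assay validated against hemocytometer cell counts. EC50 from a variable-slope sigmoid fit.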

[4] = Trypanosoma brucei, 427, 48 h, read-out: EC50
[5] = Homo sapiens, HEK293, 16 h, read-out: EC50
[6] = Leishmania major, Friedlin, 48 h, read-out: EC50
[7] = Leishmania mexicana, MNYC/BZ/62/M379, 48 h, read-out: EC50

Row | Structure (SMILES) | EC50 [1] | EC50 [2, 4] | EC50 (HEK293; [5]) | EC50 [3] | EC50 (Leishmania major; [6]) | EC50 (Leishmania mexicana; [7]) | EC50 [2] | EC50 (HEK293; hek293) | EC50 (Leishmania major) | EC50 (Leishmania mexicana) | EC50 (Trypanosoma evansi)
1 | COc1cc(/C=C/C=C/C(=O)CCc2ccc(O)c(OC)c2)ccc1O | 2.2 µM | 4.1 µM | 76 µM | 9.7 µM | 30 µM | 22 µM |  |  |  |  | 
2 | N=C(N)c1ccc(OCCCCCOc2ccc(C(=N)N)cc2)cc1 [PENTAMIDINE] | 0.67 µM |  |  |  | 3.8 µM | 16 µM |  |  |  |  | 
3 | COc1ccc(/C=C/C(=O)CC(=O)/C=C/c2ccc(OC)c(OC)c2)cc1 | 1.9 µM | 1.6 µM | 690 µM | 1.9 µM | 23 µM | 61 µM |  |  |  |  | 
4 | O=C(/C=C/CCc1ccc(O)c(O)c1)CCc1ccc(O)c(O)c1 [DEHYDROHIRSUTANONOL] |  | 2.5 µM | 220 µM | 3.2 µM | > 100 µM | 17 µM |  |  |  |  | 
5 | COc1cc(/C=C/C(O)=C/C(=O)/C=C/c2ccc(O)cc2)ccc1O [DEMETHOXYCURCUMIN] | 2.2 µM | 4.6 µM | 40 µM | 5.9 µM | 37 µM | 37 µM |  |  |  |  | 
6 | COc1ccc(/C=C/C(=O)CC(=O)/C=C/c2ccc(O)cc2)cc1 | 2.9 µM | 8.9 µM | 400 µM | 8.8 µM | 87 µM | 32 µM |  |  |  |  | 
7 | O=C(/C=C/c1ccc(OC(=O)c2ccccc2)cc1)CC(=O)/C=C/c1ccc(OC(=O)c2ccccc2)cc1 |  |  |  |  |  |  | ND(Insoluble) | ND(Insoluble) | ND(Insoluble) | ND(Insoluble) | 
8 | COc1cc(/C=C/C(=O)CC(=O)/C=C/c2cc(OC)c(O)c([N+](=O)[O-])c2)ccc1O | 25 µM | 15 µM | 82 µM | 18 µM | 28 µM | 14 µM |  |  |  |  | 
9 | COc1cc(/C=C/C(=O)CC(=O)/C=C/c2ccc(OCC=C(C)C)cc2)ccc1OCC=C(C)C | 3.1 µM | 1.9 µM | > 500 µM | 2.9 µM | 48 µM | 27 µM |  |  |  |  | 
10 | COc1cc(CCCCC(=O)CCc2ccc(O)c(OC)c2)ccc1O | 27 µM | 32 µM | 140 µM | 28 µM | 37 µM | > 50 µM |  |  |  |  | 
11 | COc1cc(/C=C/C=C/C(=O)/C=C/c2ccc(O)c(OC)c2)ccc1O | 0.58 µM | 1.1 µM | 22 µM | 1.4 µM | 7.4 µM | 4.8 µM |  |  |  |  | 
12 | COc1cc(/C=C/C(=O)CC(=O)/C=C/c2ccc(OC(=O)c3ccccc3)cc2)ccc1OC(=O)c1ccccc1 |  |  |  |  |  |  | ND(Insoluble) | ND(Insoluble) | ND(Insoluble) | ND(Insoluble) | 
13 | COc1cc(CC/C=C/C(=O)CCc2ccc(OC(C)=O)c(OC)c2)ccc1OC(C)=O | 0.021 µM | 0.052 µM | 30 µM | 0.042 µM | 7.8 µM | 35 µM |  |  |  |  | 
14 | COc1cc(/C=C/C(=O)CC(=O)/C=C/c2ccc(O)cc2)ccc1OC(=O)c1ccccc1 | 4.7 µM | 1.2 µM | 370 µM | 1.6 µM | 42 µM | > 100 µM |  |  |  |  | 
15 | COc1cc(/C=C/C(=O)CC(=O)/C=C/c2ccc(OCCO)cc2)ccc1O | 1.1 µM | 0.7 µM | 46 µM | 0.85 µM | 9.7 µM | 32 µM |  |  |  |  | 
16 | CCCCCOc1ccc(CC/C=C/C(=O)CCc2ccc(OCCCCC)c(OC)c2)cc1OC | 1.8 µM | 1.1 µM | 43 µM | 1.2 µM | 6.6 µM | 53 µM |  |  |  |  | 
17 | COc1cc(CCC(=O)CC(=O)CCc2ccc(O)cc2)ccc1O [TETRAHYDRODEMETHOXYCURCUMIN] | 18 µM | 22 µM |  | 34 µM | > 100 µM | > 50 µM |  |  |  |  | 
18 | COc1ccc(CCC(=O)CC(O)CCc2ccc(OC)c(OC)c2)cc1OC (stereo not given) |  |  | 370 µM |  | 41 µM | > 100 µM |  |  |  |  | 
19 | COc1cc(CCC(=O)CC(O)CCc2ccc(O)c(OC)c2)ccc1O (stereo not given) [HEXAHYDROCURCUMIN] | 5.9 µM | 17 µM | 370 µM | 38 µM | > 100 µM | > 100 µM |  |  |  |  | 
20 | O=C(/C=C/c1ccc(O)cc1)CC(=O)/C=C/c1ccc(O)cc1 [BISDEMETHOXYCURCUMIN] | 4.5 µM | 7.7 µM | 200 µM | 9.5 µM | 72 µM | 63 µM |  |  |  |  | 

Row | Structure (SMILES) | EC50 [1] | EC50 [2, 4] | EC50 (HEK293; [5]) | EC50 [3] | EC50 (Leishmania major; [6]) | EC50 (Leishmania mexicana; [7]) | EC50 [2] | EC50 (HEK293; hek293) | EC50 (Leishmania major) | EC50 (Leishmania mexicana) | EC50 (Trypanosoma evansi)
21 | COc1cc(/C=C/C(=O)/C=C/CCc2ccc(O)c(OC)c2)ccc1O | 0.1 µM | 0.22 µM | 8.1 µM | 0.22 µM | 2.7 µM | 4.6 µM |  |  |  |  | 0.21 µM
22 | COc1cc(/C=C/C(=O)CC(=O)/C=C/c2ccc(OCC=C(C)C)c(OC)c2)ccc1O | 2 µM | 1.4 µM | > 500 µM | 1.7 µM | 7.6 µM | 21 µM |  |  |  |  | 
23 | COc1cc(/C=C/C(=O)CC(=O)/C=C/c2ccc(OC(C)=O)cc2)ccc1OC(C)=O | 0.92 µM | 1.5 µM | 49 µM | 2 µM | > 100 µM | 43 µM |  |  |  |  | 
24 | COc1cc(/C=C/C(=O)CC(=O)/C=C/c2ccc(OCCO)c(OC)c2)ccc1O | 1.8 µM | 2.9 µM | 25 µM | 2.9 µM | 22 µM | 30 µM |  |  |  |  | 
25 | O=C(/C=C/c1ccc(O)cc1)CC(=O)/C=C/c1ccc(OC(=O)c2ccccc2)cc1 | 12 µM | 4.1 µM | 270 µM | 10 µM | 60 µM | > 100 µM |  |  |  |  | 
26 | COc1cc(/C=C/C(=O)CC(=O)/C=C/c2ccc(OC(=O)c3ccccc3)c(OC)c2)ccc1O | 2.1 µM | 3.1 µM | 94 µM | 3.8 µM | 9.3 µM | 76 µM |  |  |  |  | 1.5 µM
27 | O=C(CCc1ccc(O)cc1)CC(=O)CCc1ccc(O)cc1 [LETESTUIANIN C] | 5.1 µM | 2.5 µM | 350 µM | 4 µM | 80 µM | 64 µM |  |  |  |  | 
28 | COc1cc(CCC(O)CC(O)CCc2ccc(O)c(OC)c2)ccc1O (stereo not given) [OCTAHYDROCURCUMIN] | > 100 µM | 78 µM |  | 61 µM | > 100 µM | > 100 µM |  |  |  |  | 
29 | CCCOc1ccc(/C=C/C(=O)CC(=O)/C=C/c2ccc(OCCC)c(OC)c2)cc1OC | 1.6 µM | 1.3 µM | > 500 µM | 1.8 µM | 28 µM | 34 µM |  |  |  |  | 
30 | O=C(CCc1ccc(O)c(O)c1)CC(=O)CCc1ccc(O)c(O)c1 [DIDEMETHYLTETRAHYDROCURCUMIN] | 1.7 µM | 1.9 µM | 150 µM | 1.5 µM | > 100 µM | 53 µM |  |  |  |  | 
31 | COc1cc(/C=C/C(=O)CC(=O)/C=C/c2ccc(OC(C)=O)c(OC)c2)ccc1OC(C)=O | 1.2 µM | 1.6 µM | 80 µM | 2.2 µM | 73 µM | 34 µM |  |  |  |  | 
32 | COc1cc(/C=C/C(=O)CC(=O)/C=C/c2ccc(OC(=O)c3ccccc3)cc2)ccc1O | 7.8 µM | 3.7 µM | > 500 µM | 7.8 µM | 20 µM | > 100 µM |  |  |  |  | 2.9 µM
33 | N=C(N)c1ccc(/N=N/Nc2ccc(C(=N)N)cc2)cc1 [DIMINAZENE] | 1 µM | 0.12 µM |  | 2.4 µM |  |  |  |  |  |  | 0.018 µM
34 | COc1cc(CCC(=O)CC(=O)CCc2ccc(O)c(OC)c2)ccc1O [TETRAHYDROCURCUMIN] | 12 µM | 21 µM | 120 µM | 37 µM | 90 µM | 43 µM |  |  |  |  | 
35 | COc1cc(/C=C/C(=O)CC(=O)/C=C/c2ccc(OC(=O)c3ccccc3)c(OC)c2)ccc1OC(=O)c1ccccc1 |  |  |  |  |  |  | ND(Insoluble) | ND(Insoluble) | ND(Insoluble) | ND(Insoluble) | 
36 | COc1cc(/C=C/C(=O)CC(=O)/C=C/c2ccc(OCCO)c(OC)c2)ccc1OCCO | 1.6 µM | 1.8 µM | 20 µM | 2.3 µM | 33 µM | 37 µM |  |  |  |  | 
37 | COc1cc(CCC(=O)CC(=O)CCc2ccc(O)c(O)c2)ccc1O | 0.43 µM | 0.5 µM | 130 µM | 0.52 µM | 11 µM | 16 µM |  |  |  |  | 
38 | O=C(/C=C/c1ccc(O)c(O)c1)CC(=O)/C=C/c1ccc(O)c(O)c1 | 3.4 µM | 1.8 µM | 39 µM | 2.5 µM | 26 µM | 12 µM |  |  |  |  | 
39 | COc1ccc(/C=C/C(=O)CC(=O)/C=C/c2ccc(O)c(OC)c2)cc1 | 2.1 µM | 1.7 µM | 79 µM | 2 µM | 23 µM | 38 µM |  |  |  |  | 
